This is an account of results in BindingDB's records for doi:10.1021/jm000452m (Abbott Laboratories, 2001).

For orientation: IC50 means the concentration at which inhibition is half-maximal. Low values mean inhibition by little substance, high ones a need for much substance.

Test [1] deals with T1, Vascular cell adhesion protein 1 (Homo sapiens, UniProt P19320).
T1 sequence (P19320 whole entry): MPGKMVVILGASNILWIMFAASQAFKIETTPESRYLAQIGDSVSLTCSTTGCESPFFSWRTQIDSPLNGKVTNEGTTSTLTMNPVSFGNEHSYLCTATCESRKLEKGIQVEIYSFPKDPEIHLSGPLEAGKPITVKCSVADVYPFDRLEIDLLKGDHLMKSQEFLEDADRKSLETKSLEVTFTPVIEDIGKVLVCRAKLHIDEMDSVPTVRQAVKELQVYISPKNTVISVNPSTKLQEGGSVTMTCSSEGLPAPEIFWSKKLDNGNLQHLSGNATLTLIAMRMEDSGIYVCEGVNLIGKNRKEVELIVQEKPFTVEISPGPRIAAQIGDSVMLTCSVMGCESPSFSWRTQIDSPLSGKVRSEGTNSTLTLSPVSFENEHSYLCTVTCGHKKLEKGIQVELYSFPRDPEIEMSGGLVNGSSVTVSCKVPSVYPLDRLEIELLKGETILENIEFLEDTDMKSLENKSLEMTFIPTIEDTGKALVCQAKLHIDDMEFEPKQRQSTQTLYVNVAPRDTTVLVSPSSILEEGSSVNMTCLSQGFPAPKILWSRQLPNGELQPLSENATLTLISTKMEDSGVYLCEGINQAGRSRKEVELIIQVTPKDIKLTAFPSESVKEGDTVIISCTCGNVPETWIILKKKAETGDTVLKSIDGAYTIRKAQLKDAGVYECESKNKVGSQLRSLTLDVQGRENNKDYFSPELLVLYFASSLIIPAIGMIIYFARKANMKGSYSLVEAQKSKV
The experiment in a line: In vitro potency against TNF alpha induced expression of VCAM-1 on human vascular endothelial cells using CAM ELISA assay. The procedure, abridged: (§1)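 Surface E-selectin, ICAM-1 or VCAM-1 was detected with mouse monoclonal primary antibody (overnight, 4 °C), then HRP anti-mouse IgG and OPD, with absorbance read at 490 nm. IC50 from triplicates; SEM across repeat triplicate runs.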
For orientation: In an ELISA, binding on a coated surface is turned into a signal by an enzyme label.

Test [2] can be described thus: In vitro potency against TNF alpha induced expression of Selectin E on human vascular endothelial cells using CAM ELISA assay.
A short description of test [3]: In vitro potency against TNF alpha induced expression of intercellular adhesion molecule-1 on human vascular endothelial cells using CAM ELISA assay.
In a further test the target is T2, E-selectin (Homo sapiens, UniProt P16581).
T2 sequence (P16581 whole entry): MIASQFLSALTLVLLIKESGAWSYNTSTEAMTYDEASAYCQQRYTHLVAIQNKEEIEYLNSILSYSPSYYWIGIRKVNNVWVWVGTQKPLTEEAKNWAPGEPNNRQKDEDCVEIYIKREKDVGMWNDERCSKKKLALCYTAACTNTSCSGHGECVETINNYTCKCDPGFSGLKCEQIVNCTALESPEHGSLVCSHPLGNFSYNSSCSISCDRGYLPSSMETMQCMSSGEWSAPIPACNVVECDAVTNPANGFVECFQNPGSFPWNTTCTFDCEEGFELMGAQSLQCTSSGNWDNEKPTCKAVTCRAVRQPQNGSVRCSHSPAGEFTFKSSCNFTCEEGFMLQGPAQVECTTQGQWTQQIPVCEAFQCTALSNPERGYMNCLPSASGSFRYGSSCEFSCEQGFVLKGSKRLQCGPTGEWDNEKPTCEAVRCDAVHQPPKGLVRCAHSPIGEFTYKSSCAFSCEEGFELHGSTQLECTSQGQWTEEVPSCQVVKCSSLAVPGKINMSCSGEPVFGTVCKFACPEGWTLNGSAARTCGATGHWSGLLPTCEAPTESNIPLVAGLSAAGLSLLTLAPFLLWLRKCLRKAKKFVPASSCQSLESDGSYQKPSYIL
The experiment in a line: In vitro potency against TNF alpha induced expression of Selectin E on human vascular endothelial cells using CAM ELISA assay. The procedure, abridged:
as §1

Test [4] has as its target Intercellular adhesion molecule 1 (Homo sapiens, UniProt P05362). The experiment in a line: In vitro potency against TNF alpha induced expression of intercellular adhesion molecule-1 on human vascular endothelial cells using CAM ELISA assay. Summed up: as §1

Chain of Intercellular adhesion molecule 1 (P05362 whole entry): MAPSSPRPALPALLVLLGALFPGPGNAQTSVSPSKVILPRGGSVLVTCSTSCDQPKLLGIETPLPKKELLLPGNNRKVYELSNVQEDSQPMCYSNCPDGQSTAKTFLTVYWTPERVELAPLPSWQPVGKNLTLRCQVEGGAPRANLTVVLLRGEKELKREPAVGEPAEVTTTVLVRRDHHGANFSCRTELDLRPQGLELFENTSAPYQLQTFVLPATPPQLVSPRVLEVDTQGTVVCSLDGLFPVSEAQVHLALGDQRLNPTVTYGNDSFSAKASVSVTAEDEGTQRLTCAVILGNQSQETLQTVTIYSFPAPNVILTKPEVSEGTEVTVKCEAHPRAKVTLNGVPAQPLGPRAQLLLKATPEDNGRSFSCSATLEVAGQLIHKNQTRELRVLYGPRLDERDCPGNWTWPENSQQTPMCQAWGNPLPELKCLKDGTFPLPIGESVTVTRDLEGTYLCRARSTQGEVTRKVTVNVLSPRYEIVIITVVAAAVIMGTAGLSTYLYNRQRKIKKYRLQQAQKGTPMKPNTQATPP

On to `Cc1ccc(Sc2cncc3sc(/C=N/OCC(=O)O)cc23)cc1` [(4-p-Tolylsulfanyl-thieno[2,3-c]pyridin-2-ylmethyleneaminooxy)-acetic acid], for which the IC50 in test [1], in test [2] and in test [3] was above 4 µM throughout.

As for `Cc1ccc(Sc2cncc3sccc23)cc1` [4-p-Tolylsulfanyl-thieno[2,3-c]pyridine], the IC50 in test [1] amounted to 2.1 µM; in test [2] it was 1.7 µM; in test [3], 1.8 µM.

As to `CCc1cc2c(=O)[nH]cnc2s1` [MLS000029626], the IC50 in test [1], in test [2] and in test [3] was above 100 µM in each case.

Regarding `CCc1cc2c(Sc3nnc(N)s3)ncnc2s1` [GNF-Pf-1931], the half-maximal inhibitory concentration (IC50) was found to be 2.5 µM in test [1], 3 µM in test [2] and 6.3 µM in test [3].

`CCc1cc2c(Sc3nnc(C)s3)ncnc2s1` [6-Ethyl-4-(5-methyl-[1,3,4]thiadiazol-2-ylsulfanyl)-thieno[2,3-d]pyrimidine]: the IC50 turned out to be 3.5 µM in test [1], 4 µM in test [2] and 5 µM in test [3].

Compound `Cc1ccc(Sc2cncc3sc(C(N)=O)cc23)cc1` [4-p-Tolylsulfanyl-thieno[2,3-c]pyridine-2-carboxylic acid amide] registered an IC50 in test [1] above 1 µM.

As to `Cc1ccc(Sc2cncc3sc(CN=O)cc23)cc1` [4-p-Tolylsulfanyl-thieno[2,3-c]pyridine-2-carbaldehyde oxime], the IC50 on E-selectin is 1.5 µM; in test [1], above 4 µM; in test [4], 1.9 µM.

On to `Cc1ccc(Sc2cncc3sc(C(C)N=O)cc23)cc1` (centres undefined) [1-(4-p-Tolylsulfanyl-thieno[2,3-c]pyridin-2-yl)-ethanone oxime], for which the IC50 against E-selectin is 0.055 µM; in test [1], above 1 µM; in test [4], 0.085 µM.

Take `Cc1ccc(Sc2cncc3sc(C(N)=S)cc23)cc1` [4-p-Tolylsulfanyl-thieno[2,3-c]pyridine-2-carbothioic acid amide]: the figures for the IC50 in test [1], in test [2] and in test [3] were 19 µM, 0.15 µM and 0.16 µM, respectively.

On to `Cc1ccc(Sc2cncc3sc(C(N)=O)cc23)cc1C` [4-(3,4-Dimethyl-phenylsulfanyl)-thieno[2,3-c]pyridine-2-carboxylic acid amide], for which the results for the IC50 in test [1], in test [2] and in test [3] were above 1 µM, 0.013 µM and 0.008 µM, respectively.

Take `CCc1cc2c(NCc3ccccc3)ncnc2s1` [Benzyl-(6-ethyl-thieno[2,3-d]pyrimidin-4-yl)-amine]: the IC50 in test [1] was found to be 59 µM; in test [2] it was 49 µM; in test [3] it was 56 µM.

`Cc1ccc(Sc2ccnc3sc(C(N)=O)cc23)cc1` [4-p-Tolylsulfanyl-thieno[2,3-b]pyridine-2-carboxylic acid amide]: the half-maximal inhibitory concentration (IC50) in test [1] was found to be 15 µM; in test [2] it was 16 µM; in test [3], 39 µM.

Turning to `Cc1ccc(Sc2cncc3sc(C(=O)NCCCN4CCOCC4)cc23)cc1` [4-p-Tolylsulfanyl-thieno[2,3-c]pyridine-2-carboxylic acid (3-morpholin-4-yl-propyl)-amide], the IC50 in test [1], in test [2] and in test [3] was above 4 µM throughout.

For `Cc1ccc(Sc2cncc3sc(C(=O)NN)cc23)cc1` [4-p-Tolylsulfanyl-thieno[2,3-c]pyridine-2-carboxylic acid hydrazide], the IC50 in test [1] came out at 46 µM; in test [2] it was 0.032 µM; in test [3], 0.032 µM.

Regarding `CCc1cc2c(Cl)ncnc2s1` [4-Chloro-6-ethyl-thieno[2,3-d]pyrimidine], the IC50 is 18 µM in test [1], 27 µM in test [2] and above 100 µM in test [3].

On to `Cc1ccc(Sc2cncc3sc(C(N)=O)cc23)c(C)c1` [4-(2,4-Dimethyl-phenylsulfanyl)-thieno[2,3-c]pyridine-2-carboxylic acid amide], for which the IC50 in test [1] amounted to 0.77 µM; in test [2] it was 0.043 µM; in test [3] it was 0.054 µM.

As to `NC(=O)c1cc2c(Sc3ccccn3)cncc2s1` [4-(Pyridin-2-ylsulfanyl)-thieno[2,3-c]pyridine-2-carboxylic acid amide], the results for the IC50 in test [1], in test [2] and in test [3] were 65 µM, 0.66 µM and 2.3 µM, respectively.

Regarding `CCc1cc2c(SCc3ccccc3)ncnc2s1` [4-Benzylsulfanyl-6-ethyl-thieno[2,3-d]pyrimidine], the IC50 in test [1] worked out at 17 µM; in test [2], 95 µM; in test [3], 99 µM.

Regarding `NC(=O)c1cc2c(Sc3ccc(Cl)c(Cl)c3)cncc2s1` [4-(3,4-Dichloro-phenylsulfanyl)-thieno[2,3-c]pyridine-2-carboxylic acid amide], the IC50 in test [1] was above 1 µM; in test [2] it was 0.1 µM; in test [3], 0.037 µM.

With `NC(=O)c1cc2c(Sc3ccc(C(F)(F)F)cc3)cncc2s1` [4-(4-Trifluoromethyl-phenylsulfanyl)-thieno[2,3-c]pyridine-2-carboxylic acid amide], the IC50 in test [1] is above 0.1 µM; in test [2] it was 0.044 µM; in test [3], 0.039 µM.

Turning to `Cc1cccc(Sc2cncc3sc(C(N)=O)cc23)c1` [4-m-Tolylsulfanyl-thieno[2,3-c]pyridine-2-carboxylic acid amide], the IC50 in test [1] was above 4 µM; in test [2] it was 0.045 µM; in test [3] it was 0.14 µM.

In the case of `Cc1occc1Sc1cncc2sc(C(N)=O)cc12` [4-(2-Methyl-furan-3-ylsulfanyl)-thieno[2,3-c]pyridine-2-carboxylic acid amide], the figures for the IC50 in test [1], in test [2] and in test [3] were above 1 µM, 0.6 µM and 0.57 µM, respectively.
